Bioassay records as filed in PubChem.
Wnt act: activators of Wnt/beta-catenin signaling. Wnt/beta-catenin reporter cell assay, activator, plate reader. activation, % at 9.35 µM. hit rate 1.2% among 300,000; in the data active = activation above about 30%, passing the limit was not always enough; inconclusive = no clear call, values can overlap the other calls;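 note: 0% = neutral control wells and 100% = positive control wells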
MITF TRPM1 HTS: MITF TRPM1 promoter activation in melanoma cells; SK-MEL-5 TRPM1-promoter luciferase, 24 h; % of positive control, neutral wells = 0; activation, % at 12.5 µM; hit rate 0.75% among 300,000; AID 588334;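 active = mean activation of at least 80% with every replicate also reaching 80%; inconclusive = mean reaches 80% but some replicate falls short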;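 note: 0% = neutral control wells and 100% = parthenolide positive control wells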
Vif imaging: HIV Vif inhibition. HEK293T cells, Vif self-association by quenched fluorescence, imaging, 24 h. inhibition, % at 7.49 µM. hit rate 0.35% among 340,000; in the data active = inhibition above about 50%, passing the limit was not always enough; inconclusive = no clear call, values can overlap the other calls; inactive = below about 31%
Xi reactivation: activators of X-chromosome reactivation in mouse fibroblasts; XiGFP mouse fibroblasts, % GFP-positive cells imaging, 3 d; cells co-treated with 5-aza-dC sensitizer; scaled so ellipticine positive control = 100%; activation, % at 7.58 µM; hit rate 0.055% among 360,000; AID 743238;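 active = mean normalized replicate activation at least 10% and every replicate at or above 10%; inconclusive = only one of the two criteria met; inactive = mean below 10% and not all replicates reach 10%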;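 note: 0% = median of on-plate neutral control wells and 100% = ellipticine 6 µM median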
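Material: XiGFP fibroblasts, SV40-immortalized; Buffer or medium: DMEM containing 5-aza-dC; Compound dosing: single point; Times: 3 days compound exposure.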
esBAF inh: inhibitors of esBAF chromatin remodeling in mouse ES cells. hit rate 2% among 350,000. Bmi1-luciferase knock-in reporter, 24 h; 100% = twice the neutral-well signal. reporter increase, % at 12.5 µM; in the data active = activation above about 40%; inconclusive = no clear call, values can overlap the other calls;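 note: 0% = median of the plate's neutral control wells and 100% = double that signal; a rise in the Bmi1 reporter signal indicates esBAF inhibition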
Ring1 derepress: esBAF inhibition confirmed by Ring1 de-repression | shares compounds with esBAF inh | mouse ESC E14, Ring1 mRNA RT-qPCR fold change | fold change at 33 µM | 550 tested, under 10 active | AID 743176;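 active = Ring1 gene expression raised more than 2-fold over untreated cells in both replicates at either tested dose; inconclusive = only one replicate above 2-fold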;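 note: Ring1 transcript normalised to actin housekeeping signal by TaqMan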
esBAF Fgf4 qPCR: esBAF inhibition confirmed by Fgf4 repression; shares compounds with esBAF inh; mouse ESC E14, Fgf4 mRNA qPCR fold change; active compounds read low; Fgf4 expression fold change at 33 µM; hit rate 4% among 550; AID 743177;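 active = Fgf4 expression under 0.8 fold of control in both repeat measurements at one or both tested doses; inconclusive = under 0.8 fold in just a single repeat measurement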;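 note: Fgf4 transcript normalised to actin in duplex TaqMan qPCR; cells exposed to compound for 24 h before lysis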
Bmi1 derepress: confirmation of esBAF inhibitors: Bmi1 de-repression in mouse ESCs; mouse ESE14 ES cells, Bmi1 mRNA qPCR fold; active compounds read high; fold change at 33 µM; 550 tested, under 10 active; AID 743180; shares compounds with esBAF inh;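 active = Bmi1 expression fold change above 6 at either tested concentration, seen in replicate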;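 note: higher fold means more Bmi1 de-repression and stronger esBAF inhibition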
A549 tox SP: cytotoxicity in A549 cells | plate reader | cell viability change % (negative = cytotoxic), % at 25 µM, hits read low | 550 tested, under 10 active | shares compounds with esBAF inh | AID 743188; call rule not given here
HepG2 cytotox SP: HepG2 cell cytotoxicity at single point; activity change, negative = inhibition, % at 25 µM; plate reader; active compounds read low; hit rate 4% among 550; shares compounds with esBAF inh; in the data active = activity change below about -50%
HEK293 tox SP: kills or reduces viability of HEK293 cells; shares compounds with esBAF inh; HEK293 cytotoxicity, plate reader; activity change, negative = inhibition, % at 25 µM, hits read low; hit rate 3% among 550; AID 743190; in the data active = activity change below about -38%, passing the limit was not always enough
Starred values were filed as active, the others as inactive; ? = inconclusive; / = no result given. The list is not random: actives were taken first. Their share in the collection is about 2.6%.

SMILES	Wnt act	MITF TRPM1 HTS	Vif imaging	Xi reactivation	esBAF inh	Ring1 derepress	esBAF Fgf4 qPCR	Bmi1 derepress	A549 tox SP	HepG2 cytotox SP	HEK293 tox SP
COc1ccc(CNc2nc3ccccc3s2)cc1OC	4	/	-1	0	62*	0.99	0.87	1.6	-6	-5	-12
O=c1[nH]c2ccccc2nc1-c1ccccc1	24	12	2	0	/	/	/	/	/	/	/
COc1ccc2c3c(n(C)c2c1)[C@H](CO)N(C(=O)NC(C)C)CC31CN(CC2CCOCC2)C1	/	/	/	1	/	/	/	/	/	/	/
COc1ccc(NC(=O)N(C)C[C@H]2OCCCC[C@H](C)Oc3ccc(NS(=O)(=O)c4ccccc4)cc3C(=O)N([C@@H](C)CO)C[C@@H]2C)cc1	/	/	/	0	3	/	/	/	/	/	/
CS(=O)(=O)c1ccccc1C(=O)Nc1ccc(-c2nc3ccccc3[nH]2)cc1	18	64	-10	0	58*	1.2	1.4	2	-3	-18	6
CCC/C(C)=N/NC(=O)c1ccccc1O	0	-2	-3	0	/	/	/	/	/	/	/
CC(=O)Nc1cccc2c1O[C@@H](CN(C)C)[C@H](C)CN(C)C2=O	/	/	/	0	/	/	/	/	/	/	/
O=C(Nc1ccc(Oc2cccnc2)cc1)c1ccccc1Cl	2	18	-8	0	/	/	/	/	/	/	/
Cc1ccc(NC(=O)Nc2ccc(F)c(Cl)c2)cc1	47*	65	-9	1	64*	0.94	1.3	1.5	-9	-18	-33
Cc1ccc(S(=O)(=O)N[C@H]2CC[C@@H](CCNS(=O)(=O)Cc3ccccc3)O[C@@H]2CO)cc1	/	/	/	0	4	/	/	/	/	/	/
CCC(=O)Nc1nnc(-c2cccs2)s1	-2	8	2	0	/	/	/	/	/	/	/
COc1cccc(N(C(=O)c2cccs2)c2nc3ccccc3s2)c1	/	65	7	/	59*	1.4	0.97	2.9	-1	-10	-13
CN(Cc1nccn1C)C(=O)c1ccc2nc(Cc3ccccc3F)oc2c1	15	63	-3	0	65*	0.78	0.85	1.5	-16	-47	-26
COc1ccc(-c2cc(C(=O)N3CCN(c4ccc(F)cc4)CC3)no2)cc1OC	-1	-6	-9	0	-4	/	/	/	/	/	/
CC(C)c1ccc(NC(=O)c2ccc3snnc3c2)cc1	19	76	3	0	72*	1.2	0.94	1.8	-3	11	-5
O=C(NC1CCCCCCC1)c1c(O)c2ccccc2[nH]c1=O	/	100*	-2	/	91*	1.1	0.92	1.3	-6	18	-18
CC(=O)c1csc(Nc2ccccc2Cl)n1	1	/	-3	0	/	/	/	/	/	/	/
Cc1ccc(Nc2ncnc3sc(C)c(C)c23)cc1	/	41	-2	/	59*	1.2	0.92	1.4	-2	-12	-3
COc1ccc(NC(=O)Nc2cc(C)ccc2F)cc1	29	101*	-5	/	123*	0.91	0.93	1.6	-19	-34	-25
COCC(=O)N1CC2(CCN(Cc3nccs3)CC2)c2c(n(C)c3cc(OC)ccc23)[C@H]1CO	/	/	/	0	/	/	/	/	/	/	/
CCN(CC)C(=O)OCc1c(-c2ccccc2)ncc2ccccc12	?	102*	/	-1	106*	0.92	?	2	-2	-2	-4
Cc1cc(Cl)ccc1OCc1nnc(-c2ccccc2C)o1	41*	116*	-1	0	99*	0.89	0.93	1.4	-10	-24	4
